Results from different studies.
UGT2B7: UDP-glucuronosyltransferase 2B7 (UGT2B7, Homo sapiens, UniProt P16662)

| SMILES | tested on | assay | system | conditions | measurement | result |
| --- | --- | --- | --- | --- | --- | --- |
| CSCC[C@H](NC(=O)COCCOCCNC(=O)COCCOCCNC(=O)CC[C@H](NC(=O)CCCCCCCCCCCCCCCCC(=O)O)C(=O)O)C(=O)N[C@H]1CSSC[C@@H](C(=O)NCC(=O)N[C@@H](CO)C(=O)NCC(=O)N[C@@H](CO)C(=O)N[C@@H](CC(=O)O)C(=O)N[C@@H](Cc2ccc(O)cc2)C(=O)N[C@@H](CCCCN)C(=O)N[C@@H](CC(=O)O)C(=O)N[C@@H](CC(=O)O)C(=O)N[C@@H](CC(=O)O)C(=O)N[C@@H](CC(=O)O)C(=O)N[C@@H](CCCCN)C(N)=O)NC(=O)[C@H](Cc2ccccc2)NC(=O)[C@@H]2CCCN2C(=O)[C@H](Cc2c[nH]c3ccccc23)NC(=O)[C@H](CC(C)C)NC(=O)[C@H](CCSC)NC(=O)[C@H](Cc2c[nH]cn2)NC(=O)[C@H](Cc2ccccc2)NC(=O)[C@H](Cc2c[nH]cn2)NC(=O)[C@H]([C@@H](C)O)NC(=O)[C@H](Cc2ccccc2)NC1=O | – | – | male Sprague-Dawley rat, plasma | intravenous | MRT | 13.7 h |
| C[C@@H](c1ccc2nccn2c1)n1nnc2ncc(-c3cnn(C)c3)nc21 | – | – | human, plasma | oral, 600 mg | Tmax | 4 h |
| CC(=C/C=C/C(C)=C/C(=O)O)/C=C1\CCCc2ccccc21 | – | – | human, plasma | oral, 20 mg, single dose, fasted, healthy volunteers | Tmax | 2.88 h |
| O=C1[O][Pt]2([NH][C@@H]3CCCC[C@H]3[NH]2)[O]C1=O (relative stereo) | – | – | cynomolgus monkey, plasma | oral, 10 mg/kg | MRT | 19.7 h |
| C=C1CC[C@@H]2[C@](C)(CO)[C@H](O)CC[C@@]2(C)[C@@H]1/C=C/C1=CCOC1=O | UGT2B7 | enzyme activity, inhibitor | – | – | Ki | 6.9 µM |
| Cl.Cl.O=C(CCN1CCCCC1)c1ccc(-c2ccc(C(=O)CCN3CCCCC3)cc2)cc1 | – | – | Sprague-Dawley rat, plasma | oral, 100 mg/kg | MRT(0-t) | 12.2 h |
| CN(C)CCc1c[nH]c2ccccc12 | – | – | human, plasma | intravenous, 9 mg, healthy volunteers, infusion | Tmax | 0.16 h |
| C=C1CCC2C(C)(CO)C(=O)CCC2(C)C1C=CC1=CCOC1=O (centres unmarked) | UGT2B7 | enzyme activity, inhibitor | – | – | Ki | 13.7 µM |
| O=C(O)c1cn(Cc2ccc(F)cc2)c2ccccc12 | UGT2B7 | enzyme activity, substrate | – | – | Km | 61.5 µM |
| CC(Cc1ccccc1)NCCn1cnc2c1c(=O)n(C)c(=O)n2C (centres unmarked) | Voltage-gated inwardly rectifying potassium channel KCNH2 (KCNH2, Homo sapiens, UniProt Q12809) | ligand displacement, radioligand | – | 10 µM | inhibition | -4% |
| Cc1ncc2n1-c1ccc(Cl)cc1C(c1ccccc1F)=NC2 | – | – | human, plasma | intravenous, 3 µg, single dose | Tmax | 0.0333 h |
| COc1ccc(C[C@@H]2NC(=O)[C@H]([C@@H](C)O)NC(=O)[C@@H]3[C@@H]4CCN3C(=O)[C@@H]3Cc5cn(c6ccc(F)cc56)CCCCCCN(Cc5ccc(cc5)CCNC(=O)[C@]5(C)CCCN5C2=O)C(=O)CCC(=O)N[C@@H](C)C(=O)N[C@H](CNC(=O)CCCCC[N+](C)(C)C)C(=O)N[C@@H](Cc2cccc(c2)CNC(=O)CO4)C(=O)N3)cc1 | – | – | human, plasma | oral, 200 mg, single dose | Tmax | 14.5 h |
| N=C(N)NCCC[C@@H](NC(=O)[C@@H](N)Cc1ccccc1)C(=O)N[C@@H](Cc1ccccc1)C(=O)N[C@@H](CCCCN)C(N)=O | – | – | human, plasma | subcutaneous, 15 mg, patients | Tmax | 0.75 h |
| Cc1ncc2n1-c1ccc(Cl)cc1C(c1ccccc1F)=NC2 | – | – | human, plasma | oral, 2 mg, single dose | Tmax | 0.67 h |
